ChEMBL document CHEMBL1126796, “2-(Alkylamino)nicotinic acid and analogs. Potent angiotensin II antagonists” (J Med Chem, 1993)
Activity calls are given as the source filed them. The calls are words filed in the database; no cut-off is given here.

Legend:
Rattus norvegicus [1] = assay: % decrease in blood pressure after 4 hours at a dose of 1 mg/kg in male rats by using Furosemide-treated spontaneous hypertensive model; assay type: functional
Method in brief: (§1)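 Male SHR, 20-24 weeks old, pretreated with furosemide 10 mg/kg sc at 22 and 4 h before the experiment; compound dosed orally. Arterial pressure was recorded from an indwelling femoral artery catheter with on-line blood pressure and heart rate analysis. Read-out is % fall in blood pressure at 4 h and at 24 h, ±SEM, with number of rats.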

Rattus norvegicus [2] = assay: % decrease in blood pressure after 24 hours at a dose of 1 mg/kg in male rats by using Furosemide-treated spontaneous hypertensive model; assay type: functional; method in brief: as §1
Rattus norvegicus [3] = assay: % decrease in blood pressure after 4 hours at a dose of 30 mg/kg in male rats by using Renal artery hypertensive model; assay type: functional
Method in brief: (§2)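 Male Sprague-Dawley rats (300-350 g) were made hypertensive by renal artery ligation and used on day 6 or 7 after ligation. Arterial pressure was measured from an indwelling femoral artery catheter, with blood pressure and heart rate recorded on line. Read-out is % decrease in blood pressure at 4 h, ±SEM, with number of rats.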

[4] = target: T1, Type-1 angiotensin II receptor A (Rattus norvegicus, UniProt P25095); assay: Binding affinity against angiotensin II receptor from rat liver
T1 sequence (P25095 whole entry): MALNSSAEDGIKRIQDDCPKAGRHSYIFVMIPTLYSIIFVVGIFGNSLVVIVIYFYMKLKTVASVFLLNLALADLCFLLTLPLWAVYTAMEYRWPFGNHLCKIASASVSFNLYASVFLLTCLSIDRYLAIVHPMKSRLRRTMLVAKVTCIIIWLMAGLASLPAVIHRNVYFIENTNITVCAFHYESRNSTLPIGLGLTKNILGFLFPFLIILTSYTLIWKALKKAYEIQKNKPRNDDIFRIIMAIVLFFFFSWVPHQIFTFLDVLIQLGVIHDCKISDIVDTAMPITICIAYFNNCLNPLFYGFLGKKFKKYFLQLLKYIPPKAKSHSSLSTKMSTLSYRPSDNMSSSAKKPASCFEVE
Method in brief: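 Rat liver membranes were incubated with [125I]-saralasin to measure angiotensin II type 1 receptor binding. Nonspecific binding was defined with 1 µM angiotensin.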

Rattus norvegicus [5] = assay: % decrease in blood pressure after 4 hours at a dose of 0.3 mg/kg in male rats by using Furosemide-treated spontaneous hypertensive model; assay type: functional; method in brief: as §1
Rattus norvegicus [6] = assay: % decrease in blood pressure after 24 hours at a dose of 0.1 mg/kg in male rats by using Furosemide-treated spontaneous hypertensive model; assay type: functional; method in brief: as §1
Rattus norvegicus [7] = assay: % decrease in blood pressure after 4 hours in male rats at a dose of 0.1 mg/kg by using Renal artery hypertensive model; assay type: functional; method in brief: as §2
Rattus norvegicus [8] = assay: % decrease in blood pressure after 4 hours at a dose of 0.3 mg/kg in male rats by using Renal artery hypertensive model; assay type: functional; method in brief: as §2
Rattus norvegicus [9] = assay: % decrease in blood pressure after 4 hours at a dose of 0.1 mg/kg in male rats by using Furosemide-treated spontaneous hypertensive model; assay type: functional; method in brief: as §1
Rattus norvegicus [10] = assay: % decrease in blood pressure after 24 hours at a dose of 0.3 mg/kg in male rats by using Furosemide-treated spontaneous hypertensive model; assay type: functional; method in brief: as §1
Rattus norvegicus [11] = assay: % decrease in blood pressure after 4 hours at a dose of 0.3 mg/kg in male rats by using Renal artery hypertensive model; IA means inactive; assay type: functional, organism-based; parameters: dose 0.3 mg/kg; method in brief: as §2
Rattus norvegicus [12] = assay: % decrease in blood pressure after 4 hours at a dose of 10 mg/kg in male rats by using Renal artery hypertensive model; assay type: functional; method in brief: as §2

For CCCN(Cc1ccc(-c2ccccc2-c2nn[nH]n2)cc1)c1nccc(C)c1C(=O)O, the “Decrease in blood pressure” value (Rattus norvegicus [1]) was 10% and the “Decrease in blood pressure” value (Rattus norvegicus [2]) was 15%.

CCCCN(Cc1ccc(-c2ccccc2-c2nn[nH]n2)cc1)c1nc(C)ncc1C(=O)O.Cl was tested, and the “Decrease in blood pressure” value (Rattus norvegicus [3]) was 11% and the Ki [4] was 15.3 nM.

For CCCCN(Cc1ccc(-c2ccccc2-c2nn[nH]n2)cc1)c1ncccc1C(=O)O, the “Decrease in blood pressure” value (Rattus norvegicus [5]) was 14%, the “Decrease in blood pressure” value (Rattus norvegicus [6]) was 22% and the “Decrease in blood pressure” value (Rattus norvegicus [7]) was 16%. For the same compound, the “Decrease in blood pressure” value (Rattus norvegicus [8]) was 45%, the “Decrease in blood pressure” value (Rattus norvegicus [9]) was 5% and the “Decrease in blood pressure” value (Rattus norvegicus [10]) was 40%.

In the case of CCCN(Cc1ccc(-c2ccccc2-c2nn[nH]n2)cc1)c1ncccc1CO, the “Decrease in blood pressure” value (Rattus norvegicus [11]) is reported as “inactive”.

With CCCCc1nc(Cl)c(C(=O)O)n1Cc1ccc(-c2ccccc2-c2nn[nH]n2)cc1 [CARBOXYLIC ACID METABOLITE] the “Decrease in blood pressure” value (Rattus norvegicus [12]) was 40%.
